Active and inactive are the calls of the source.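 Rule for the calls, unless noted: active = Her2 level under about 52% in both replicate screens, with viability over 70% of control (limit read from the data); inconclusive = Her2 under the limit in one screen only, or viability under 70%; inactive = Her2 level above the set limit.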
Key:
[1] = Her2 expression decrease, cell viability multiplex – SKBR3 breast tumor cells, AlphaScreen, ATP viability, primary screen (AID 461); details: SKBR3 Her2 protein level, 18-24 h, measured here: SKBR3 viability, ATP luminescence, at 10 µM;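 for Her2 level: lower value means less Her2 protein in the cells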;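 for viability: percent of carrier control wells set as 100% viability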
[2] = target: Receptor tyrosine-protein kinase erbB-2 (Homo sapiens) (UniProt P04626); experiment: as above; details: 18-24 h, at 10 µM, stronger effect = lower value
[3] = reduced viability of SK-BR-3 breast cancer cells – cell-based, 24 h, human, pilot screen (AID 572;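 active = viability at or below 10% of carrier control in both of two separate runs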;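 note: compound exposure lasted between 18 and 24 h rather than exactly 24 h; 100% = carrier-treated control wells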); details: SK-BR-3 viability, CellTiter-Glo luminescence, at 10 µM, stronger effect = lower value
[4] = HUVEC growth inhibition – cell-based, human, primary screen (AID 575;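 active = viability at or below 30% in both replicate assays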;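 note: 100% = median of untreated cell wells with 0.1% DMSO on each plate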); details: HUVEC proliferation, CellTiter-Glo luminescence, 72 h; at 10 µM; stronger effect = lower value
Method in brief: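 material = primary HUVEC, no more than 12 passages | input = 1250 cells per well | controls = vehicle and MePR control wells | measured by = CTG luminescence | times = 72 h compound incubation | format = collagen-coated 384-well format | read-out = % viability vs DMSO wells | doses = single 10 µM dose, 0.1% DMSO, from 5x medium stock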

[5] = H69AR cell proliferation blockers – human, duplicate replicates, primary screen (AID 580;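 active = viability at or under a set limit in both replicates, limit being median viability minus 3 SD, cut at about 48% in these data, passing the limit was not always enough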;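 note: 100% = mean luminescence of untreated wells and 0% = no signal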); details: H69AR lung tumor cells viability, ATP luminescence, 72 h; at 10 µM; stronger effect = lower value
[6] = MRP1 drug-resistance reversers in H69AR cells – cell-based, doxorubicin co-treatment, pilot screen (AID 601;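 active = viability loss from added drug above about 55%, and viability with drug at most 40%, in both replicates, limit read from the data, passing the limit was not always enough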); details: CellTiter-Glo, 72 h, at 10 µM; for differential viability (reversal): stronger effect = higher value
[7] = yeast transport mutant growth inhibition pilot in 384-well plates, post-Golgi transport modulator project (AID 636; in the data active = inhibition above about 31%); details: absorbance 615 nm, about 18 h, stronger effect = higher value
[8] = growth suppression of yeast trafficking mutant, preliminary HTS, modulators of trafficking downstream of Golgi apparatus project, 1536-format plate, OD 615 nm (AID 637; in the data active = inhibition above about 30%); details: yeast transport mutant growth, absorbance 615 nm, 18 h; stronger effect = higher value
[9] = H69AR cells + 2 uM doxorubicin, measured here: viability with 2 uM doxorubicin, stronger effect = lower value
[10] = H69AR cells, compound alone cytotoxicity

Sequence of Receptor tyrosine-protein kinase erbB-2 (Homo sapiens) (P04626 whole entry, looked up): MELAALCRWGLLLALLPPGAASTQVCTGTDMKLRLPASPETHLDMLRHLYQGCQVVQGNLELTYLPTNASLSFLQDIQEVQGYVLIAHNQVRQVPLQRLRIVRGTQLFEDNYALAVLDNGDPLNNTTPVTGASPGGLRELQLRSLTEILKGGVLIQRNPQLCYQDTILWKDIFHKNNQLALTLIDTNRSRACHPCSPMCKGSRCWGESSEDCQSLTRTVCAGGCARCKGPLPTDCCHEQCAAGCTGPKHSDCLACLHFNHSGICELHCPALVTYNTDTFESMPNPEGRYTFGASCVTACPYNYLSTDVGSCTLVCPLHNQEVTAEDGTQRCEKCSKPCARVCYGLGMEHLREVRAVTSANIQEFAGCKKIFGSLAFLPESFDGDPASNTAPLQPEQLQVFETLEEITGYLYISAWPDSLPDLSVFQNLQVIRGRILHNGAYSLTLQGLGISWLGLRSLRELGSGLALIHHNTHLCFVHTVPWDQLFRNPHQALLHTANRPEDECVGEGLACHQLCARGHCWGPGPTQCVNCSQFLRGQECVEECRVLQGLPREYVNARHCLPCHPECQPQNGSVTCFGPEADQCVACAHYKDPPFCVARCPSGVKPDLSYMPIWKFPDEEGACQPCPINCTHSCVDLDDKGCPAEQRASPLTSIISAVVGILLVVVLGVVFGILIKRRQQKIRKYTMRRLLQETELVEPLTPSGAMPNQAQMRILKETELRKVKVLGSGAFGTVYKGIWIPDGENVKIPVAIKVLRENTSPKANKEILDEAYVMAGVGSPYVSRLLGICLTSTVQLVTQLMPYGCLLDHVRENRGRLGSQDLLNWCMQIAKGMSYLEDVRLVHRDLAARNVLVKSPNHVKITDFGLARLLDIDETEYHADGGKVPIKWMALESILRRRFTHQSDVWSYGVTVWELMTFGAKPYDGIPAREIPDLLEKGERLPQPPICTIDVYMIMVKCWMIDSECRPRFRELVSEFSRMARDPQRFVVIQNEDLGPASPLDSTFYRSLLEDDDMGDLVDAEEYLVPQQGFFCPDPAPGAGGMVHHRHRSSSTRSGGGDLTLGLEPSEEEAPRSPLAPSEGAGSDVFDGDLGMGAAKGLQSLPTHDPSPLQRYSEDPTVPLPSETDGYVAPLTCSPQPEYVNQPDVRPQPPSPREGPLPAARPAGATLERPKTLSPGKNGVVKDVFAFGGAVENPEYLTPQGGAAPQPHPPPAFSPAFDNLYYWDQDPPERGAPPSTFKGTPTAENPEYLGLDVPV

Structure (SMILES)	viability [1]	Her2 level [2]	viability [3]	viability [4]	viability [5]	differential viability (reversal) ([6]; H69AR cells + 2 uM doxorubicin)	viability [6, 9]	viability [6, 10]	inhibition [7]	inhibition [8]
O=C(NCC(=O)N1CCC(N2CCCCC2)CC1)C1CCCCC1	88.5%	108% (inactive)	88.5% (inactive)	106% (inactive)	94.4% (inactive)	1.99% (inactive)	92.5%	94.4%	-5.84% (inactive)	-4.43% (inactive)
CCN(CC)S(=O)(=O)c1ccc(F)cc1	116%	106% (inactive)	116% (inactive)	98.7% (inactive)	93% (inactive)	5.97% (inactive)	87.1%	93%	-8.77% (inactive)	4.13% (inactive)
CCn1c(=O)c(C(=O)NCc2ccc(OC)cc2)c(O)c2ccccc21	86.5%	89.5% (inactive)	86.5% (inactive)	46.7% (inactive)	73.2% (inactive)	-13.4% (inactive)	86.7%	73.2%	-3.46% (inactive)	-8.5% (inactive)
CS(=O)(=O)Nc1ccc(S(=O)(=O)Nc2nccs2)cc1	97%	90% (inactive)	97% (inactive)	116% (inactive)	95.9% (inactive)	3.66% (inactive)	92.2%	95.9%	-2.93% (inactive)	1.31% (inactive)
Cc1ccc(Nc2cc(-n3nc(C)cc3C)ncn2)cc1	96.5%	97% (inactive)	96.5% (inactive)	70.7% (inactive)	74.8% (inactive)	-7.74% (inactive)	82.6%	74.8%	-0.26% (inactive)	-1.97% (inactive)
COc1ccc(S(=O)(=O)N2CCN(CC(=O)Nc3ccc(C)c(F)c3)CC2)cc1	89.5%	93.5% (inactive)	89.5% (inactive)	86.4% (inactive)	25.5% (active)	-25.9% (inactive)	51.4%	25.5%	-5.2% (inactive)	-1.94% (inactive)
COc1ccc(CN(CC(=O)NCc2ccco2)C(=O)CCC(=O)Nc2nccs2)cc1	96%	104% (inactive)	96% (inactive)	85.5% (inactive)	101% (inactive)	11% (inactive)	89.6%	101%	1.22% (inactive)	-2.13% (inactive)
CCS(=O)(=O)NCCc1cc2c(OC)ccc(OC)c2[nH]c1=O	95.5%	88.5% (inactive)	95.5% (inactive)	106% (inactive)	98.8% (inactive)	12.1% (inactive)	86.8%	98.8%	-9.45% (inactive)	0.48% (inactive)
CC(=O)NC(Cc1cc(C)ccc1C)C(=O)N1CCN(C(=O)Nc2ccc(C(C)=O)cc2)CC1 (stereo not given)	102%	101% (inactive)	102% (inactive)	109% (inactive)	88.7% (inactive)	-5.32% (inactive)	94%	88.7%	-4.62% (inactive)	-11.3% (inactive)
Nc1nc(-c2ccccc2Br)cs1	91.5%	96.5% (inactive)	91.5% (inactive)	86.3% (inactive)	91.5% (inactive)	9.75% (inactive)	81.8%	91.5%	-0.66% (inactive)	-8.55% (inactive)
CCOC(=O)N1CCN(c2cc(=O)n(-c3ccc(OCC)cc3)c(=O)[nH]2)CC1	106%	100% (inactive)	106% (inactive)	104% (inactive)	97.5% (inactive)	6.84% (inactive)	90.7%	97.5%	-4.93% (inactive)	-1.97% (inactive)
Cc1ccccc1N1OC2C(=O)N(c3ccc(F)cc3)C(=O)C2C1c1ccccn1 (stereo not given)	130%	116% (inactive)	130% (inactive)	115% (inactive)	91.4% (inactive)	9.9% (inactive)	81.5%	91.4%	-5.58% (inactive)	-2.86% (inactive)
COc1ccc(C2C3=C(CC(C)(C)CC3=O)Oc3ncn4nc(-c5cccnc5)nc4c32)cc1 (stereo not given)	96%	84.5% (inactive)	96% (inactive)	108% (inactive)	105% (inactive)	14.3% (inactive)	90.9%	105%	-9.05% (inactive)	0% (inactive)
CCN(CCCNC(=O)CC1Oc2ccc(C)cc2NC1=O)Cc1ccccc1 (stereo not given)	116%	94.5% (inactive)	116% (inactive)	97.8% (inactive)	85% (inactive)	4.2% (inactive)	80.8%	85%	-2.27% (inactive)	-2.13% (inactive)
Cn1c(=O)c2c(nc(Oc3ccc4c(c3)OCO4)n2Cc2ccc(F)cc2)n(C)c1=O	79.5%	74.5% (inactive)	79.5% (inactive)	72.1% (inactive)	74.7% (inactive)	-8.34% (inactive)	83%	74.7%	-2.84% (inactive)	3.49% (inactive)
O=C(OCc1cc2ccccc2[nH]c1=O)c1ccncc1	90.5%	89% (inactive)	90.5% (inactive)	76.4% (inactive)	79.2% (inactive)	-10.5% (inactive)	89.7%	79.2%	-4.34% (inactive)	-2.74% (inactive)
